High-throughput results (PubChem)
Compounds with a hit are over-represented: about 1.9% of the library has one in this group of screens.
CTSL1 counter: cathepsin L1 inhibition, PFM18AAP counter-screen; AID 1906; recombinant F. hepatica cathepsin L1, Z-Leu-Arg-MCA fluorescence; inhibition, % at 5.96 µM; hit rate 0.49% among 300,000;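 active means inhibition above the mean of all tested compounds plus 3 SD, set per screening campaign, cut at about 17% in these data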
T cell modulator: T cell immune modulation candidate. 2C CD8+ T cell-vesicle binding, flow cytometry; active compounds read low. response (vesicle binding), % at 7 µM. hit rate 0.068% among 330,000;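 active means response, share of CD8 T cells binding vesicles, and their 90th percentile fluorescence all below set limits, cut at about 80% in these data, passing the limit was not always enough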;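 further: values below 100% mean blocked vesicle binding to the CD8+ T cells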
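Also added: QL9-peptide-loaded Drosophila micro-vesicles bearing Ld, ICAM-1 and B7-1; Test system: purified 2C TCR transgenic mouse naive CD8+ T cells; Measured by: cytometric PE anti-B7-1 and Alexa647 anti-CD8 signals after 1% paraformaldehyde fixation; Timing: binding step 1.5 h, 37 °C, antibody labelling 20 min, ice.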
UBC9 SUMO inh: blocks human SUMOylation mediated by UBC9; HTRF SUMOylation assay, SAE1/SAE2 + UBC9, in vitro; hit rate 0.36% among 290,000; inhibition, % at 35 µM; P63279; in the data active means inhibition above about 50%, passing the limit was not always enough
Target sequence (P63279 whole entry, looked up): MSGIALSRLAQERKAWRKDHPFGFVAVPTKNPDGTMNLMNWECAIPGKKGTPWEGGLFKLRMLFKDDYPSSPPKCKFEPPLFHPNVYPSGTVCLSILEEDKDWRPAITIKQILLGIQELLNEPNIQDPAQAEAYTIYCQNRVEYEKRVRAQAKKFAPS
IMP-1 inh-1: inhibitors of Pseudomonas aeruginosa IMP-1 metallo-beta-lactamase; purified IMP-1, nitrocefin hydrolysis, epi-absorbance fluorescence; inhibition, % at 5.6 µM; hit rate 0.45% among 290,000; AID 1556;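 active means inhibition above the mean plus 3 SD of all compounds in the same screening run, cut at about 4.5% in these data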
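System: purified recombinant IMP-1 beta-lactamase. Medium: Zinc- and detergent-supplemented HEPES buffer, pH 7.1. Compound: one 5.6 µM dose […]. Schedule: 15 min preincubation plus 25 min reaction at 25 °C. Technique: Epi-absorbance fluorescence, 480 nm excitation, 530 nm emission.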
p-CIP stab down: lowers stability of the mouse p/CIP coactivator protein. Q05BA5. F442A p/CIP-EGFP cells, EGFP fluorescence, 16 h. decrease of EGFP signal, % at 10 µM. hit rate 0.01% among 290,000. AID 1984;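 active means EGFP signal decrease of at least 30% at 10 µM or well 3 SD below plate mean, unless failing retest; inactive means the rest, including hits failing retest or dose response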
VIM-2 inh: inhibitors of Pseudomonas aeruginosa VIM-2 metallo-beta-lactamase. purified VIM-2, nitrocefin hydrolysis, epi-absorbance fluorescence. inhibition, % at 5.6 µM. hit rate 0.89% among 290,000. AID 1527;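 active means inhibition above the mean of all tested compounds plus 3 SD, cutoff set per screening run, cut at about 7.5% in these data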;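 further: red hydrolysis product quenches plate fluorescence so inhibitors raise well fluorescence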
IMP-1 inh-2: selectivity counter-screen for VIM-2 inhibitors: IMP-1 metallo-beta-lactamase inhibitors; shares compounds with VIM-2 inh; purified IMP-1, nitrocefin hydrolysis, epi-absorbance fluorescence; inhibition, % at 5.6 µM; 1,300 tested, under 10 active; call rule not given here
VIM-2 FRET ctr: VIM-2 FRET inhibition, artifact counter-screen. shares compounds with VIM-2 inh. purified VIM-2, CCF2 FRET substrate hydrolysis. inhibition, % at 5.6 µM. hit rate 23% among 1,300. AID 1857;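 active means inhibition above the mean of all tested compounds plus 3 SD, cut at about 19% in these data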
TEM-1 counter: blocks E. coli TEM-1 beta-lactamase in VIM-2 selectivity screen | inhibition, % at 5.6 µM | shares compounds with VIM-2 inh | Purified TEM-1, nitrocefin hydrolysis, epi-absorbance fluorescence | hit rate 3% among 1,300;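 active means inhibition above that campaign's mean inhibition plus 3 SD, cut at about 0.46% in these data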
Target sequence (P62593 whole entry, looked up): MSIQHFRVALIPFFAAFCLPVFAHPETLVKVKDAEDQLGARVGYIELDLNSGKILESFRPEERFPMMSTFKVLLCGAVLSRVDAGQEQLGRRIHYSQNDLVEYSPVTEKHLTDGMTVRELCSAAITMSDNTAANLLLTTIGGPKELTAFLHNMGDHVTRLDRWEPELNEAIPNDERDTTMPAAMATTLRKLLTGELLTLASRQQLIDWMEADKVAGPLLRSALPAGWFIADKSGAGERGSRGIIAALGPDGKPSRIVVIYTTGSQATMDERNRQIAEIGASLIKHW
VIM-2 confirm 2: confirmation of P. aeruginosa VIM-2 metallo-beta-lactamase inhibitors; shares compounds with VIM-2 inh; purified VIM-2, nitrocefin hydrolysis, epi-absorbance; inhibition, % at 5.6 µM; hit rate 96% among 1,300; AID 2187;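 active means inhibition of the VIM-2 beta-lactamase enzyme above about 11% from the earlier first-round screen, limit read from the data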
Hits are given with their value.

Screening CCN(CC)CCn1nc2c3c(cccc3c1=O)-c1ccccc1-2 returned CTSL1 counter inactive, T cell modulator inactive, UBC9 SUMO inh inactive, IMP-1 inh-1 inactive, p-CIP stab down inactive, VIM-2 inh 17, IMP-1 inh-2 inactive, VIM-2 FRET ctr inactive, TEM-1 counter inactive and VIM-2 confirm 2 29.
Screening CCOC(=O)c1cnc(-n2nc(C)cc2C)nc1NCc1ccccc1 returned CTSL1 counter inactive, T cell modulator inactive, UBC9 SUMO inh inactive, IMP-1 inh-1 inactive, p-CIP stab down inactive, VIM-2 inh 36, IMP-1 inh-2 inactive, VIM-2 FRET ctr inactive, TEM-1 counter inactive and VIM-2 confirm 2 50.
Cc1c(Cl)cnc(NC(=O)COC(=O)[C@H](C)NC(=O)c2ccccc2)c1Cl was read as T cell modulator inactive.
CCOC(=O)C1C(=O)NC(c2ccccc2)=NC1c1ccc(Cl)cc1 (stereo not given) was read as CTSL1 counter inactive, T cell modulator inactive, UBC9 SUMO inh inactive, IMP-1 inh-1 inactive, p-CIP stab down inactive and VIM-2 inh inactive.
`O=C(COc1cc2oc(=O)c3c(c2cc1Cl)CCC3)NCCCN1CCCC1=O` gave CTSL1 counter inactive, T cell modulator inactive, UBC9 SUMO inh inactive, IMP-1 inh-1 inactive, p-CIP stab down inactive, VIM-2 inh 18, IMP-1 inh-2 inactive, VIM-2 FRET ctr inactive, TEM-1 counter inactive and VIM-2 confirm 2 32.
Screening COc1ccc(C2=Nn3c(nnc3-c3cccnc3)SC2)cc1OC returned CTSL1 counter inactive, T cell modulator inactive, UBC9 SUMO inh inactive and p-CIP stab down inactive.
Screening COc1ccc(-c2cc(C(F)(F)F)nc(SCCC(=O)N3CCN4CCCC4C3)n2)cc1 (stereo not given) returned CTSL1 counter inactive, T cell modulator inactive, UBC9 SUMO inh inactive, IMP-1 inh-1 inactive, p-CIP stab down inactive, VIM-2 inh 13, IMP-1 inh-2 inactive, VIM-2 FRET ctr inactive, TEM-1 counter inactive and VIM-2 confirm 2 29.
Oc1ccccc1-c1n[nH]c(=S)n1Cc1ccccc1 was read as CTSL1 counter inactive, T cell modulator inactive, UBC9 SUMO inh inactive, IMP-1 inh-1 inactive, p-CIP stab down inactive, VIM-2 inh 13, IMP-1 inh-2 inactive, VIM-2 FRET ctr 26, TEM-1 counter inactive and VIM-2 confirm 2 15.
For O=C1CC(C(=O)N2CCN(S(=O)(=O)c3cccc(F)c3)CC2)CN1Cc1ccccc1Cl (stereo not given) the results were CTSL1 counter inactive and T cell modulator inactive.
`COc1ccc(-c2c(C)nc(N)nc2-c2ccc(OCc3ccc(C)cc3)cc2O)cc1OC` gave CTSL1 counter inactive, T cell modulator inactive, UBC9 SUMO inh inactive, IMP-1 inh-1 inactive, p-CIP stab down inactive and VIM-2 inh inactive.
Screening O=C(COC(=O)c1ccc([N+](=O)[O-])s1)NCCc1ccccc1 returned T cell modulator inactive.
Screening COc1cc(Nc2cc(C)nc3nc(C)nn23)cc(OC)c1OC returned CTSL1 counter inactive, T cell modulator inactive, UBC9 SUMO inh inactive, IMP-1 inh-1 inactive, p-CIP stab down inactive, VIM-2 inh 13, IMP-1 inh-2 inactive, VIM-2 FRET ctr inactive, TEM-1 counter inactive and VIM-2 confirm 2 33.
For CCN(CC(=O)NCc1ccc(F)cc1)C(=O)CN1CCN(c2ccc(OC)cc2)CC1 the results were CTSL1 counter inactive, T cell modulator inactive, UBC9 SUMO inh inactive, IMP-1 inh-1 inactive, p-CIP stab down inactive and VIM-2 inh inactive.
CC(C)NC(=O)CNc1ccc(C(F)(F)F)cc1[N+](=O)[O-] was read as CTSL1 counter inactive, T cell modulator inactive, UBC9 SUMO inh inactive, IMP-1 inh-1 inactive, p-CIP stab down inactive and VIM-2 inh inactive.
COc1ccc(OC)c(NC(=O)c2cc(S(=O)(=O)N3CCCC3)cn2C)c1 was read as CTSL1 counter inactive, T cell modulator inactive, UBC9 SUMO inh inactive, IMP-1 inh-1 inactive, p-CIP stab down inactive and VIM-2 inh inactive.
For NC(=S)N/N=C/c1ccc(-c2ccccc2)o1 the results were CTSL1 counter inactive, T cell modulator inactive, UBC9 SUMO inh inactive, IMP-1 inh-1 inactive, p-CIP stab down inactive and VIM-2 inh inactive.
`Cc1c(C)c2c(OCC(=O)N[C@@H](Cc3ccccc3)C(=O)O)cc3c(c2oc1=O)CCC(C)(C)O3` gave CTSL1 counter inactive, T cell modulator inactive, UBC9 SUMO inh inactive, IMP-1 inh-1 inactive, p-CIP stab down inactive, VIM-2 inh 40, IMP-1 inh-2 inactive, VIM-2 FRET ctr 68, TEM-1 counter inactive and VIM-2 confirm 2 46.
`CC(=O)Nc1ccc(C(=O)OCC(=O)N2CC3(C)CC2CC(C)(C)C3)cc1` (stereo not given) gave T cell modulator inactive.
`Cc1ccc(SCCOCCN2CCc3ccccc3C2)cc1` gave CTSL1 counter inactive, T cell modulator inactive, UBC9 SUMO inh inactive, IMP-1 inh-1 inactive, p-CIP stab down inactive and VIM-2 inh inactive.
Screening CC(C)(C)NS(=O)(=O)c1ccc(NC(=S)NC(=O)C2CC2)cc1 returned CTSL1 counter inactive, T cell modulator inactive, UBC9 SUMO inh inactive, IMP-1 inh-1 inactive, p-CIP stab down inactive and VIM-2 inh inactive.
Screening Cc1nc(N2CCCC2)c2ccsc2n1 returned CTSL1 counter inactive, T cell modulator inactive, UBC9 SUMO inh inactive, IMP-1 inh-1 inactive, p-CIP stab down inactive, VIM-2 inh 14, IMP-1 inh-2 inactive, VIM-2 FRET ctr inactive, TEM-1 counter inactive and VIM-2 confirm 2 15.
For Cc1cc(Nc2ccc(C)c(Br)c2)n2nc(C)nc2n1 the results were CTSL1 counter inactive, T cell modulator inactive, UBC9 SUMO inh inactive, IMP-1 inh-1 inactive, p-CIP stab down inactive, VIM-2 inh 14, IMP-1 inh-2 inactive, VIM-2 FRET ctr inactive, TEM-1 counter inactive and VIM-2 confirm 2 28.
COc1ccc2[nH]cc(C=O)c2c1 was read as CTSL1 counter inactive, T cell modulator inactive, UBC9 SUMO inh inactive, IMP-1 inh-1 inactive, p-CIP stab down inactive and VIM-2 inh inactive.
CCCc1cc(=O)oc2cc(C)cc(OCC(=O)Nc3ccc(CN4CCOCC4)cc3)c12 was read as CTSL1 counter inactive, T cell modulator inactive, UBC9 SUMO inh inactive, IMP-1 inh-1 inactive, p-CIP stab down inactive, VIM-2 inh 14, IMP-1 inh-2 inactive, VIM-2 FRET ctr inactive, TEM-1 counter inactive and VIM-2 confirm 2 20.
